Data reported in ChEMBL document CHEMBL4177662, “Phosphamide-containing diphenylpyrimidine analogues (PA-DPPYs) as potent focal adhesion kinase (FAK) inhibitors with enhanced activity against pancreatic cancer cell lines” (Bioorg Med Chem, 2017).

Experiments:
[1] = tested on: ASPC1; experiment: Antiproliferative activity against human Aspc-1 cells assessed as cell viability at 0.5 uM after 24 hrs by MTT assay (reference value: 100%); assay type: functional; conditions: ASPC1, 24 h, read-out: Activity
[2] = tested on: PANC-1 (human); experiment: Antiproliferative activity against human PANC-1 cells assessed as cell viability at 4 uM after 72 hrs by MTT assay (reference value: 97%); conditions: PANC-1, 72 h
[3] = tested on: ASPC1; experiment: Cell cycle arrest in human Aspc-1 cells assessed as accumulation at S phase at 1 uM after 72 hrs by propidium iodide staining-based flow cytometry (reference value: 59.70%); assay type: functional
[4] = tested on: ASPC1; experiment: Induction of apoptosis in human Aspc-1 cells assessed as late apoptotic cells at 5 uM after 72 hrs by Annexin V-FITC/propidium iodide staining-based flow cytometry (reference value: 0%); assay type: functional
How it was run: (§1)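 AsPC-1 cells (3 to 5×10^5 per well) were treated with DMSO solvent control or compound for 72 h in medium with 5% FBS. Cells were then stained with Annexin V-FITC and propidium iodide and analysed by flow cytometry. One representative experiment shown.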

[5] = tested on: ASPC1; experiment: Antiproliferative activity against human Aspc-1 cells assessed as cell viability at 4 uM after 24 hrs by MTT assay (reference value: 100%); assay type: functional; conditions: ASPC1, 24 h, read-out: Activity
[6] = tested on: ASPC1; experiment: Cell cycle arrest in human Aspc-1 cells assessed as accumulation at G0/G1 phase at 1 uM after 72 hrs by propidium iodide staining-based flow cytometry (reference value: 39.41%); assay type: functional
[7] = target: Epidermal growth factor receptor (Homo sapiens) (UniProt P00533); experiment: Inhibition of recombinant GST-tagged human EGFR cytoplasmic domain (668 to 1210 residues) expressed in baculovirus expression system at 100 nM relative to control
Epidermal growth factor receptor (Homo sapiens), sequence (P00533 whole entry, the tested form may be a part): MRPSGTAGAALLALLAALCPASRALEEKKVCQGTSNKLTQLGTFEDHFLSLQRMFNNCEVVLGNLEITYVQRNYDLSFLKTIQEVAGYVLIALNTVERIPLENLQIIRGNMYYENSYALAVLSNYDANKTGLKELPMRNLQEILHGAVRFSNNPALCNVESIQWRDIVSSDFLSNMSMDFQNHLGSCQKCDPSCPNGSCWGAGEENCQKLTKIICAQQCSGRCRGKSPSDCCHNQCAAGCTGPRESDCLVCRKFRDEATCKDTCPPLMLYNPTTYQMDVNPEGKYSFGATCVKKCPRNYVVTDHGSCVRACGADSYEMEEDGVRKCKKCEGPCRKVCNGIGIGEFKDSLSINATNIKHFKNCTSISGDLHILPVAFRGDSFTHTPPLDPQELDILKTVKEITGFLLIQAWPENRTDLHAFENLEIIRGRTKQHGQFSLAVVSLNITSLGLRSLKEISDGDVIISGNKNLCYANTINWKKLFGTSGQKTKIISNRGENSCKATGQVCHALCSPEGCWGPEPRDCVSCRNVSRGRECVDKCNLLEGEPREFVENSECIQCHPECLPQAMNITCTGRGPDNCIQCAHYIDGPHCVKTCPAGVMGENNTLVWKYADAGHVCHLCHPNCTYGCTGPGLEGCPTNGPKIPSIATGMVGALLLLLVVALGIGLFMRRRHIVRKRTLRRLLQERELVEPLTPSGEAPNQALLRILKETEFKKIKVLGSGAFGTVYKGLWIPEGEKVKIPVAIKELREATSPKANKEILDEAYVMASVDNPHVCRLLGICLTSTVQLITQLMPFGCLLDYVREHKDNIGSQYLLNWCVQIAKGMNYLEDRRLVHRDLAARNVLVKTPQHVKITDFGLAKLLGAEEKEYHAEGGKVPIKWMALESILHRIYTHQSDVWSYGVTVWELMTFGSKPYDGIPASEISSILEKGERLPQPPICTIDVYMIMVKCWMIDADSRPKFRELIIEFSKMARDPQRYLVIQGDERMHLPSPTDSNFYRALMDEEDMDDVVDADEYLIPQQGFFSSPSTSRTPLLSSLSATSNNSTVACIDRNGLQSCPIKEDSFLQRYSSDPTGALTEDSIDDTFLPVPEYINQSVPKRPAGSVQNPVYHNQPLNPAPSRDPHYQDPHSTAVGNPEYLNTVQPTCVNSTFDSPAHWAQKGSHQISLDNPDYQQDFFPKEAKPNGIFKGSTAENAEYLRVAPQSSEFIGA
How it was run: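 Part of a small kinase-panel profile run by an outsourced biochemical profiling service. The test compound was given at a single concentration of 100 nM, and activity was reported as percent inhibition rate.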

[8] = target: Focal adhesion kinase 1 (Homo sapiens, UniProt Q05397); experiment: Inhibition of recombinant human N-terminal His-tagged FAK cytoplasmic domain (393 to 698 residues) expressed in baculovirus infected sf9 cells assessed as reduction in autophosphorylation after 60 mins by ADP-Glo kinase assay
Focal adhesion kinase 1, sequence (Q05397 whole entry, the tested form may be a part): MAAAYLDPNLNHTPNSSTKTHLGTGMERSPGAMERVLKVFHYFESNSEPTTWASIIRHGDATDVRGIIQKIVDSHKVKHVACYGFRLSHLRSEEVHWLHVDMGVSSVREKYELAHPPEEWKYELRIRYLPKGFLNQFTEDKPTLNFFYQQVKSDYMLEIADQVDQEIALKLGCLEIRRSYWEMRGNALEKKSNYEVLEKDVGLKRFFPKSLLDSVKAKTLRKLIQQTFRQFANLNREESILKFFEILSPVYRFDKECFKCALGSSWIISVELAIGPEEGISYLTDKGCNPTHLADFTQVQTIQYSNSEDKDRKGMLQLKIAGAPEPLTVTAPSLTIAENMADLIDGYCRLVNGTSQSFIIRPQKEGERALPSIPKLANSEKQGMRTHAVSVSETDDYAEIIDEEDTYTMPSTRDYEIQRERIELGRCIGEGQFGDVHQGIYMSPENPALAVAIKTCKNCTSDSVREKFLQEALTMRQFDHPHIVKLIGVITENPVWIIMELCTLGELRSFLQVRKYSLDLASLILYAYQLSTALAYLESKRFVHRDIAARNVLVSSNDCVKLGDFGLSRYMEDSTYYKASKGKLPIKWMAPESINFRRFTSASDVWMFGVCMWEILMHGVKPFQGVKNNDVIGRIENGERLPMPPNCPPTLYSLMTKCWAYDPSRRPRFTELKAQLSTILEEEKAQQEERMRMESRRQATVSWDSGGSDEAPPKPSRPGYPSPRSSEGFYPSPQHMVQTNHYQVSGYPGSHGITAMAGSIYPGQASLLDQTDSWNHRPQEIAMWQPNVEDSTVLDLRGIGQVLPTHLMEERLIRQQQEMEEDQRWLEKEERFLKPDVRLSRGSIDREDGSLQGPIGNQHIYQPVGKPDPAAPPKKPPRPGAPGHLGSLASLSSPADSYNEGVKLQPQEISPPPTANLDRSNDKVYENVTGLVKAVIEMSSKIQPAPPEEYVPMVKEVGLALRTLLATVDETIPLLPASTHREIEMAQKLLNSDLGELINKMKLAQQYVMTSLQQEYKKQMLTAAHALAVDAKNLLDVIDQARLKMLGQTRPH
How it was run: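 ADP-Glo luminescence assay. The kinase reaction ran in 1× kinase buffer with compound at 1 to 200 nM, for 60 min at room temperature. ADP-Glo reagent was then added to stop the reaction and deplete leftover ATP (40 min, room temperature). Detection reagent converted ADP to ATP for luciferase read-out (30 min). IC50 from curve fitting, mean ± SE of three independent experiments.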

[9] = tested on: ASPC1; experiment: Antiproliferative activity against human Aspc-1 cells assessed as cell viability at 4 uM after 48 hrs by MTT assay (reference value: 98.1%); assay type: functional; conditions: ASPC1, 48 h, read-out: Activity
[10] = tested on: BXPC-3; experiment: Antiproliferative activity against human BxPC3 cells assessed as cell viability at 0.5 uM after 24 hrs by MTT assay (reference value: 100%); assay type: functional; conditions: BXPC-3, 24 h, read-out: Activity
[11] = tested on: ASPC1; experiment: Induction of apoptosis in human Aspc-1 cells assessed as necrotic cells at 2.5 uM after 72 hrs by Annexin V-FITC/propidium iodide staining-based flow cytometry (reference value: 0%); assay type: functional; how it was run: as §1
[12] = tested on: PANC-1 (human); experiment: Antiproliferative activity against human PANC-1 cells assessed as cell viability at 8 uM after 72 hrs by MTT assay (reference value: 97%); conditions: PANC-1, 72 h
[13] = tested on: ASPC1; experiment: Cell cycle arrest in human Aspc-1 cells assessed as accumulation at G2/M phase at 2.5 uM after 72 hrs by propidium iodide staining-based flow cytometry (reference value: 0.89%); assay type: functional
[14] = tested on: ASPC1; experiment: Cell cycle arrest in human Aspc-1 cells assessed as accumulation at G2/M phase at 1 uM after 72 hrs by propidium iodide staining-based flow cytometry (reference value: 0.89%); assay type: functional
[15] = target: Tyrosine-protein kinase receptor UFO (Homo sapiens) (UniProt P30530); experiment: Inhibition of GST-tagged human AXL (473 end residues) at 100 nM relative to control
Tyrosine-protein kinase receptor UFO (Homo sapiens), sequence (P30530 whole entry): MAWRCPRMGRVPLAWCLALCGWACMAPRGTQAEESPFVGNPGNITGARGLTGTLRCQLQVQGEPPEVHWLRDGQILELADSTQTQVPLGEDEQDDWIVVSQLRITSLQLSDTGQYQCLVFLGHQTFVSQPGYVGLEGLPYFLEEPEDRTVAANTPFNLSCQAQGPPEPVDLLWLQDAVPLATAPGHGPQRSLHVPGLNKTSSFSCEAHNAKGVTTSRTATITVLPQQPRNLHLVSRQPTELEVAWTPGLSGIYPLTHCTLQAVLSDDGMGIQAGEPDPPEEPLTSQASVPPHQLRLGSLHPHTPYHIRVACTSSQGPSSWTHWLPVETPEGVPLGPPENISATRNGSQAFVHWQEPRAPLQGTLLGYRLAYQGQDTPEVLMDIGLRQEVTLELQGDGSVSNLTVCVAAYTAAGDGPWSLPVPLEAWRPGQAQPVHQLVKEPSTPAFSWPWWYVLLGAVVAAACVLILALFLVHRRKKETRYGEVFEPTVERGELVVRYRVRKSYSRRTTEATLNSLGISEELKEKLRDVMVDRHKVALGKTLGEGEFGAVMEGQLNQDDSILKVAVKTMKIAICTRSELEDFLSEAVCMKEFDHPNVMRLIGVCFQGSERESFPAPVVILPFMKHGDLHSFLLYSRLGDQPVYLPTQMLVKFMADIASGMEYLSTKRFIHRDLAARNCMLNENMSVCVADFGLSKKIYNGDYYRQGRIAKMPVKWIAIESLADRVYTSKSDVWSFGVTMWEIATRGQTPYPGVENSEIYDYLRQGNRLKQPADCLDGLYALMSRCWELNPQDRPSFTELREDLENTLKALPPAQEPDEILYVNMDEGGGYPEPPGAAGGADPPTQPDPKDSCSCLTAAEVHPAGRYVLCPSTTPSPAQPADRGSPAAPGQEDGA
How it was run: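 SelectScreen biochemical kinase profiling service; percent inhibition of each kinase at a single compound concentration of 100 nM.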

[16] = tested on: PANC-1 (human); experiment: Antiproliferative activity against human PANC-1 cells assessed as cell viability at 8 uM after 24 hrs by MTT assay (reference value: 100%); conditions: PANC-1, 24 h
[17] = tested on: ASPC1; experiment: Induction of apoptosis in human Aspc-1 cells assessed as viable cells at 2.5 uM after 72 hrs by Annexin V-FITC/propidium iodide staining-based flow cytometry (reference value: 100%); assay type: functional; conditions: ASPC1, 72 h, read-out: Activity; how it was run: as §1
[18] = tested on: ASPC1; experiment: Induction of apoptosis in human Aspc-1 cells assessed as necrotic cells at 10 uM after 72 hrs by Annexin V-FITC/propidium iodide staining-based flow cytometry (reference value: 0%); assay type: functional; how it was run: as §1
[19] = tested on: ASPC1; experiment: Antiproliferative activity against human Aspc-1 cells assessed as cell viability at 0.5 uM after 48 hrs by MTT assay (reference value: 98.1%); assay type: functional; conditions: ASPC1, 48 h, read-out: Activity
[20] = tested on: PANC-1; experiment: Antiproliferative activity against human PANC1 cells after 72 hrs by MTT assay; assay type: functional, cell-based; conditions: PANC-1, 72 h
How it was run: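 Cells grown in DMEM with 10% FBS and 1% penicillin-streptomycin at 37 °C, 5% CO2. Seeded at 4,000 to 5,000 cells/well, cultured one day, then exposed to compounds for 72 h at 1.25 to 40 μmol/L, five replicates per concentration. MTT absorbance read at 570 nm. IC50 from five-point dose-response curves; mean of at least three separate experiments.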

[21] = tested on: ASPC1; experiment: Cell cycle arrest in human Aspc-1 cells assessed as accumulation at S phase at 2.5 uM after 72 hrs by propidium iodide staining-based flow cytometry (reference value: 59.70%); assay type: functional
[22] = target: T1, Aurora kinase A (Homo sapiens) (UniProt O14965); experiment: Inhibition of recombinant full length His-tagged human Aurora A expressed in baculovirus expression system at 100 nM relative to control
T1 sequence (whole entry): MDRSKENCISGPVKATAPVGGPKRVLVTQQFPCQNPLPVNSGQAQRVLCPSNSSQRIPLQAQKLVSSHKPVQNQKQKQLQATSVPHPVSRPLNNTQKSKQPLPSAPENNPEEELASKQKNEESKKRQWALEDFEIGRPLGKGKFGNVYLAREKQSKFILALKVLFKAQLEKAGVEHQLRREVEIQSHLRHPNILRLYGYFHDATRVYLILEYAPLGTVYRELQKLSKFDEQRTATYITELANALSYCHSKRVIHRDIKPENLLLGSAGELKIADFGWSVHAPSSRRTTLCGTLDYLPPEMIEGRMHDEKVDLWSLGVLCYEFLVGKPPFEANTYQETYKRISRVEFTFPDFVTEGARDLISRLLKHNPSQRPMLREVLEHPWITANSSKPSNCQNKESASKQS
How it was run: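 Percent inhibition of kinase activity at a single 100 nM test concentration, from an outsourced biochemical profiling screen.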

[23] = tested on: ASPC1; experiment: Induction of apoptosis in human Aspc-1 cells assessed as early apoptotic cells at 5 uM after 72 hrs by Annexin V-FITC/propidium iodide staining-based flow cytometry (reference value: 0%); assay type: functional; how it was run: as §1

For `CCOP(=O)(CCCOc1ccc(Nc2ncc([N+](=O)[O-])c(Nc3ccccc3C(=O)NC)n2)cc1)N1CCOCC1` (stereo not drawn), the viability at 0.5 µM [1] was 99.4%, the viability at 4 µM [2] was 58.4% and the Activity [3] was 48.41%. It also gave an Activity [4] of 40.3%, a viability at 4 µM [5] of 68% and an Activity [6] of 38.6%. It also gave an inhibition [7] of 22%, an IC50 [8] of 4.65 nM and a viability at 4 µM [9] of 47.7%. The viability at 0.5 µM [10] was 98%, the Activity [11] was 2.9% and the viability at 8 µM [12] was 18.1%. It also gave an Activity [13] of 16.54%, an Activity [14] of 13% and an inhibition [15] of 60%. The viability at 8 µM [16] was 87.3%, the viability at 2.5 µM [17] was 55.3% and the Activity [18] was 0.4%. For the same compound, the viability at 0.5 µM [19] was 97.4%, the IC50 [20] was > 40000 nM and the Activity [21] was 28%. The inhibition [22] was 48% and the Activity [23] was 16.3%.
